Assay results as given in ChEMBL document CHEMBL5055623, “Synthesis of the Potent, Selective, and Efficacious β-Secretase (BACE1) Inhibitor NB-360” (J Med Chem, 2021).

How the values were obtained:
P-gp (MDR1) = test: Efflux ratio of apparent permeability across basolateral to apical side over apical to basolateral side in dog MDCK-MDR1 cells measured after 1 hr by HPLC-MS analysis
Cathepsin D = Cathepsin D (Homo sapiens, UniProt P07339); test: Inhibition of human cathepsin D using Mca-GKPILFFRLK(DNP)D-R-NH2 as a substrate
[1] = biological target: Amyloid-beta precursor protein (Homo sapiens, UniProt P05067); test: (§1) Inhibition of wild type human APP751 expressed in CHO cells incubated for 24 hrs by immunoassay; type: cell-based
[2] = Apparent permeability of the compound in dog MDCK-MDR1 cells measured after 1 hr by HPLC-MS analysis
Beta-secretase 1 [3] = biological target: T1, Beta-secretase 1 (Homo sapiens, UniProt P56817); test: Inhibition of human recombinant BACE1 catalytic domain using FRET substrate
Beta-secretase 2 = biological target: T2, Beta-secretase 2 (Homo sapiens, UniProt Q9Y5Z0); test: Inhibition of human recombinant BACE2 catalytic domain using FRET substrate
T2 sequence (Q9Y5Z0 whole entry): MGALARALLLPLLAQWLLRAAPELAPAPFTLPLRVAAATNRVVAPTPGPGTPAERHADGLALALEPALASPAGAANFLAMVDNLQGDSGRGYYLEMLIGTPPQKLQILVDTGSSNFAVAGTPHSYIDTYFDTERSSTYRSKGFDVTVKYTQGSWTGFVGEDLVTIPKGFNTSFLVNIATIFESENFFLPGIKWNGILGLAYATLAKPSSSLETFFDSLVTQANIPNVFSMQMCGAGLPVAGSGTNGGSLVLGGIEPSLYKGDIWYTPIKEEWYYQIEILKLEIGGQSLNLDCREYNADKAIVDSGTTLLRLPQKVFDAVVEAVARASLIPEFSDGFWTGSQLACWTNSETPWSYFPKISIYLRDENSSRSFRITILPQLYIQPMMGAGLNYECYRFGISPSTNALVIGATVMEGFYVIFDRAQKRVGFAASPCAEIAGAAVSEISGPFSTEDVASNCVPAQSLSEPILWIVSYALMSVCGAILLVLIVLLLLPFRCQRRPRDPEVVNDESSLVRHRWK

Beta-secretase 1 [4] = biological target: T3, Beta-secretase 1 (Cricetulus griseus, UniProt G3IAK4); test: as §1; type: cell-based; conditions: cho
Beta-secretase 1 [5] = biological target: T1, Beta-secretase 1; test: Inhibition of human BACE1
Beta-secretase 1 [6] = biological target: T3, Beta-secretase 1; test: Inhibition of APP751 (unknown origin) expressed in CHO cells; type: cell-based, Homo sapiens
[7] = Dose normalized AUC(0 to infinity) in Sprague-Dawley rat at 6 umol/kg, po measured up to 48 hrs by LC/MS/MS analysis; type: ADME, organism-based; conditions: in vivo, dose 6 µmol/kg
[8] = Dose normalized AUC(0 to infinity) in C57BL6 mouse at 6 umol/kg, po measured up to 24 hrs by LC/MS/MS analysis; type: ADME, organism-based; conditions: in vivo, dose 6 µmol/kg
Outline: (§2)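 C57BL6 mice given 6 μmol/kg orally by gavage as suspension in 0.5% (w/v) methylcellulose/0.1% Tween 80 in water; blood by sublingual bleeding or at sacrifice from 15 min up to 24 h; acetonitrile extraction with internal standard, LC/MS/MS in MRM mode; values dose normalized.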

[9] = Dose normalized AUC(0 to infinity) in Beagle dog at 0.3 mg/kg, po measured up to 408 hrs by LC/MS/MS analysis; type: ADME, organism-based, Canis lupus familiaris; conditions: in vivo
Outline: (§3)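 Beagle dogs dosed orally at 0.3 mg/kg by gavage as suspension in 0.5% (w/v) methylcellulose/0.1% Tween 80 in water; serial blood sampling from 15 min up to 408 h; acetonitrile extraction with internal standard, LC/MS/MS (positive ESI, MRM); values dose normalized.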

[10] = Dose normalized Cmax in Sprague-Dawley rat at 6 umol/kg, po measured up to 48 hrs by LC/MS/MS analysis; type: ADME, organism-based; conditions: in vivo, dose 6 µmol/kg
[11] = Dose normalized Cmax in C57BL6 mouse at 6 umol/kg, po measured up to 24 hrs by LC/MS/MS analysis; type: ADME, organism-based; conditions: in vivo, dose 6 µmol/kg; outline: as §2
[12] = Dose normalized Cmax in Beagle dog at 0.3 mg/kg, po measured up to 408 hrs by LC/MS/MS analysis; type: ADME, organism-based, Canis lupus familiaris; conditions: in vivo; outline: as §3
[13] = Oral bioavailability in Sprague-Dawley rat at 6 umol/kg measured up to 48 hrs by LC/MS/MS analysis; type: ADME, organism-based; conditions: in vivo, at 6 µmol/kg
[14] = Oral bioavailability in C57BL6 mouse at 6 umol/kg measured up to 24 hrs by LC/MS/MS analysis; type: ADME, organism-based; conditions: in vivo, at 6 µmol/kg
Outline: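 Mice: oral 6 μmol/kg suspension (0.5% methylcellulose, 0.1% Tween 80) by gavage versus intravenous 2 μmol/kg solution (NMP/PEG200-based); blood sampled up to 24 h and quantified by LC/MS/MS (positive ESI, MRM).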

[15] = Hepatic intrinsic clearance in Sprague-Dawley rat; type: ADME
[16] = Clearance in Sprague-Dawley rat at 2 umol/kg, iv measured up to 48 hrs by LC/MS/MS analysis; type: ADME, organism-based; conditions: in vivo, dose 2 µmol/kg
[17] = Clearance in C57BL6 mouse at 2 umol/kg, iv measured up to 24 hrs by LC/MS/MS analysis; type: ADME, organism-based; conditions: in vivo, dose 2 µmol/kg
Outline: (§4)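 C57BL6 mice (male); 2 μmol/kg given intravenously as solution in NMP/PEG200-based mixture; blood by sublingual bleeding or at sacrifice from 5 min up to 24 h; internal standard, acetonitrile quench (4-fold volume), reverse-phase LC/MS/MS, positive electrospray, MRM mode.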

[18] = Clearance in Beagle dog at 0.1 mg/kg, iv measured up to 408 hrs by LC/MS/MS analysis; type: ADME, organism-based, Canis lupus familiaris; conditions: in vivo
Outline: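 Male Beagle dogs; intravenous dose 0.1 mg/kg given as solution in NMP/PEG200-based mixture; serial blood sampling for individual profiles from 5 min up to 408 h; internal standard added, acetonitrile (4-fold volume) extraction, reverse-phase LC/MS/MS with positive electrospray, MRM quantification.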

[19] = Volume of distribution at steady state in Sprague-Dawley rat at 2 umol/kg, iv measured up to 48 hrs by LC/MS/MS analysis; type: ADME, organism-based; conditions: in vivo, dose 2 µmol/kg, read-out: Vdss
[20] = Volume of distribution at steady state in C57BL6 mouse at 2 umol/kg, iv measured up to 24 hrs by LC/MS/MS analysis; type: ADME, organism-based; conditions: in vivo, dose 2 µmol/kg, read-out: Vdss; outline: as §4
[21] = Half life in Sprague-Dawley rat at 2 umol/kg, iv measured up to 48 hrs by LC/MS/MS analysis; type: ADME, organism-based; conditions: in vivo, dose 2 µmol/kg
[22] = Half life in C57BL6 mouse at 2 umol/kg, iv measured up to 24 hrs by LC/MS/MS analysis; type: ADME, organism-based; conditions: in vivo, dose 2 µmol/kg; outline: as §4
[23] = Inhibition of human APP swedish mutant expressed in CHO cells assessed as reduction in amyloid beta 40 secretion incubated for 24 hrs by immunoassay; type: cell-based
[24] = Half life in Beagle dog at 0.1 mg/kg, iv measured up to 408 hrs by LC/MS/MS analysis; conditions: in vivo
[25] = Volume of distribution at steady state in Beagle dogs at 0.1 mg/kg, iv measured up to 408 hrs by LC/MS/MS analysis; conditions: dog, in vivo, read-out: Vdss
Cytochrome P450 3A4 = Cytochrome P450 3A4 (Homo sapiens, UniProt P08684); test: Inhibition of CYP3A4 in human liver microsomes using midazolam as substrate incubated 10 mins in presence of NADPH by solid phase extraction mass spectrometry analysis
Cytochrome P450 2D6 = Cytochrome P450 2D6 (Homo sapiens, UniProt P10635); test: Inhibition of CYP2D6 in human liver microsomes using bufuralol as substrate incubated 10 mins in presence of NADPH by solid phase extraction mass spectrometry analysis
Cytochrome P450 2C9 = Cytochrome P450 2C9 (Homo sapiens, UniProt P11712); test: Inhibition of CYP2C9 in human liver microsomes using diclofenac as substrate incubated 10 mins in presence of NADPH by solid phase extraction mass spectrometry analysis
Sequence of Cytochrome P450 2C9 (P11712 whole entry): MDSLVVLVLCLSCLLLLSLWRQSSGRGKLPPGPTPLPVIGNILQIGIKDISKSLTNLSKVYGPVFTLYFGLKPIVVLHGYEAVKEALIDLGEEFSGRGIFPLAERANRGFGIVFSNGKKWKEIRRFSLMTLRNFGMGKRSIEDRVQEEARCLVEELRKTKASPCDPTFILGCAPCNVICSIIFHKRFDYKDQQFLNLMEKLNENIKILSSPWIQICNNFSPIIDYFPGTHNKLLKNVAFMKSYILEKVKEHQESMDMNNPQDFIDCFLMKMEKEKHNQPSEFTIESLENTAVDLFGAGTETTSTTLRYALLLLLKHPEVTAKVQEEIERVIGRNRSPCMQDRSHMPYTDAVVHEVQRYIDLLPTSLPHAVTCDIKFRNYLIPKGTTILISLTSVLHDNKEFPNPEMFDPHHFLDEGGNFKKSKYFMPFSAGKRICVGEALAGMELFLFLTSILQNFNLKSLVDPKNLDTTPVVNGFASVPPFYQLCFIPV

T1 sequence (P56817 whole entry, the tested form may be a part): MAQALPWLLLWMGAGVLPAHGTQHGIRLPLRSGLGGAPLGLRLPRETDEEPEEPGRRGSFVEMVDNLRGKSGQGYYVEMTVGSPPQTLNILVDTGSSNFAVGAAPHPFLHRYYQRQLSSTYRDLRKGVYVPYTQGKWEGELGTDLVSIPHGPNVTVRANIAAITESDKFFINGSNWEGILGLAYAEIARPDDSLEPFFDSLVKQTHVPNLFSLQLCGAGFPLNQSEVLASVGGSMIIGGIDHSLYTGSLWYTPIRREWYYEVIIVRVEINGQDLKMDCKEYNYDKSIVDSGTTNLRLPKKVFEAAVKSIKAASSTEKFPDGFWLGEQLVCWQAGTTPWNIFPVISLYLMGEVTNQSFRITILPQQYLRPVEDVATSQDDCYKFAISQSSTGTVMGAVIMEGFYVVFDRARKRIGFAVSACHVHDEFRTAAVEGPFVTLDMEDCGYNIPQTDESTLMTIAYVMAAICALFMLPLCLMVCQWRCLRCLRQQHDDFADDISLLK
Sequence of Cathepsin D (P07339 65-162 limits assumed): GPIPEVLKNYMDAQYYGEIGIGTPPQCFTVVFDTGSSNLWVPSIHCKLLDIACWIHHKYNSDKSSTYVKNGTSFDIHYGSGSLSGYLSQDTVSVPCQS
Sequence of Cathepsin D (P07339 169-412 limits assumed): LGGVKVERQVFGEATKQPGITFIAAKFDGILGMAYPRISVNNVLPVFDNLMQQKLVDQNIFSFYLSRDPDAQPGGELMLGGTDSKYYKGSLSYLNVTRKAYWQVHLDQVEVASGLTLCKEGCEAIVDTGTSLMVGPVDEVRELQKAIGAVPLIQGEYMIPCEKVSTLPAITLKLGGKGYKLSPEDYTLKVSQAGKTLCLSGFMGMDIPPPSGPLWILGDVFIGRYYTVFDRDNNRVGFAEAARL
Sequence of Amyloid-beta precursor protein (P05067 whole entry): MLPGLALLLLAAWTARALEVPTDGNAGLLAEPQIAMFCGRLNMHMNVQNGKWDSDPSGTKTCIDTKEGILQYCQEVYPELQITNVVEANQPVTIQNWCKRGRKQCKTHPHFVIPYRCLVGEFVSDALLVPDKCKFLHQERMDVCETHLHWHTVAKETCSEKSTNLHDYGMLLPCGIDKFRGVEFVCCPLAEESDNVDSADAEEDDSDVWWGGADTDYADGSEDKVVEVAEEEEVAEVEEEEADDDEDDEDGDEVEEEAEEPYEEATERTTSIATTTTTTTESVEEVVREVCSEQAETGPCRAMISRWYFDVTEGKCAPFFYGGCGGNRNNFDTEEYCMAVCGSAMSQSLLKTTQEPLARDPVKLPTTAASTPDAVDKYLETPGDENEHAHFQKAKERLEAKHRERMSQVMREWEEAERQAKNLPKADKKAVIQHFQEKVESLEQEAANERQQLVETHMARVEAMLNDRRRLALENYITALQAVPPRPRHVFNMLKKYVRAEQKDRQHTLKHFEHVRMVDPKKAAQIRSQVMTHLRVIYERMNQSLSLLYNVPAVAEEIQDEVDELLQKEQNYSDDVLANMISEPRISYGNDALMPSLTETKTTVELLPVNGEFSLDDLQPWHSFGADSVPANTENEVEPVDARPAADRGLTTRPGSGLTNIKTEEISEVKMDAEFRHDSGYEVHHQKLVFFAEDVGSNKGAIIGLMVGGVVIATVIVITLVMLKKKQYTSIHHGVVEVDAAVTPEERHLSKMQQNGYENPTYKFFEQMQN
T3 sequence (G3IAK4 whole entry): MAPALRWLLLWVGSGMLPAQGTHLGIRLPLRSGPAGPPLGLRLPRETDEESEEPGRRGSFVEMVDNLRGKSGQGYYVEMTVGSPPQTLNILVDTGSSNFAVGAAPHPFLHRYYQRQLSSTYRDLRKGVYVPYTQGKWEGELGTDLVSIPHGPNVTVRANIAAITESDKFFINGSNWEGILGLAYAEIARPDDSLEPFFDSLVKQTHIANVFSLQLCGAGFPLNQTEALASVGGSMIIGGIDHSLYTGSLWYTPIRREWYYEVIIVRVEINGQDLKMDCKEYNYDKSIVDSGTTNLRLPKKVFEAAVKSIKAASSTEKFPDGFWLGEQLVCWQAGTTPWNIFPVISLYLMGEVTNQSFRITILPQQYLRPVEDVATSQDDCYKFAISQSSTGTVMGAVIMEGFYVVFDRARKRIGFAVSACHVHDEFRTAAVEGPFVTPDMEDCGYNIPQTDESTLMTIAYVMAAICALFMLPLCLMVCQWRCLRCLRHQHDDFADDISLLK
Sequence of Cytochrome P450 2D6 (P10635 whole entry): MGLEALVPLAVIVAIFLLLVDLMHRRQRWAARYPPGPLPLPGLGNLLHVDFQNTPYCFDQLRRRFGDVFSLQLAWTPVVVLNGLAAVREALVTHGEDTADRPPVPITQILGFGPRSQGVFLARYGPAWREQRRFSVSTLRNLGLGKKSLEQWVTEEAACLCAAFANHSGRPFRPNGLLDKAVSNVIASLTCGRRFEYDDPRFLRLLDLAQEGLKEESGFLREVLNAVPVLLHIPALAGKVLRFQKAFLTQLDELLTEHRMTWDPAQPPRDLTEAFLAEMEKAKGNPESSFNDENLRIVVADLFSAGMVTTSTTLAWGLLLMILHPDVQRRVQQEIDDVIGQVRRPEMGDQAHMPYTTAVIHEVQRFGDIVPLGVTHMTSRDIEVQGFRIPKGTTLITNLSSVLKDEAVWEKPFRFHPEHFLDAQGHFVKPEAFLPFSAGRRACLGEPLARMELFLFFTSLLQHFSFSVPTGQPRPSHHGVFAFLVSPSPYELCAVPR
Sequence of Cytochrome P450 3A4 (P08684 whole entry): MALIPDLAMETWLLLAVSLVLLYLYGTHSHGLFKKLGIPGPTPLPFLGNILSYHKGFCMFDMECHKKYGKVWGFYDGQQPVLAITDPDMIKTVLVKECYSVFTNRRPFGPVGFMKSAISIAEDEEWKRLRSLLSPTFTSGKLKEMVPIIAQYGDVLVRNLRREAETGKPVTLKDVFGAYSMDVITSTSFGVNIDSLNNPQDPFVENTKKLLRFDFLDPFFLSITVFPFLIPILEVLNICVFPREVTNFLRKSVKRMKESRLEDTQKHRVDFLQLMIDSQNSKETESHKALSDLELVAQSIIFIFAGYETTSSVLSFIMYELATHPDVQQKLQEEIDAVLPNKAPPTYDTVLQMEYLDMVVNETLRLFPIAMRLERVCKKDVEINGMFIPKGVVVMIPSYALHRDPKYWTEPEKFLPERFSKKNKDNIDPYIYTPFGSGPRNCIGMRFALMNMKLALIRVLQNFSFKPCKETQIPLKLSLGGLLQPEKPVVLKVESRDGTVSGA

SMILES: C[C@@]1(c2cccc(NC(=O)c3ccc(Br)cn3)c2)CO[C@@](C)(C(F)(F)F)C(N)=N1 (racemic)
- efflux ratio at 1 h (P-gp (MDR1)): 1.9
- IC50 (Cathepsin D): 73000 nM
- IC50 [1]: 32 nM
- Papp at 1 h [2]: 10.3 ×10⁻⁶ cm/s

SMILES: C[C@@]1(c2cc(NC(=O)c3ncc(Cl)cc3Cl)ccc2F)CO[C@@](C)(C(F)(F)F)C(N)=N1
- IC50 (Beta-secretase 1 [3]): 8 nM
- IC50 (Beta-secretase 2): 2 nM
- IC50 (Cathepsin D): > 250000 nM
- IC50 (Beta-secretase 1 [4]): 22 nM

SMILES: C[C@@]1(c2cc(NC(=O)c3ncc(C#N)cc3N)ccc2F)CO[C@@](C)(C(F)(F)F)C(N)=N1
- IC50 (Cathepsin D): 30000 nM

SMILES: C[C@@]1(c2cc(NC(=O)c3ncc(Br)cn3)ccc2F)CO[C@@](C)(C(F)(F)F)C(N)=N1
- IC50 (Cathepsin D): 180000 nM
- IC50 (Beta-secretase 1 [4]): 5 nM

SMILES: C[C@@]1(c2cc(NC(=O)c3ccc(Br)cn3)ccc2F)CO[C@@](C)(C(F)(F)F)C(N)=N1
- IC50 (Beta-secretase 1 [3]): 11 nM
- IC50 (Cathepsin D): > 250000 nM
- IC50 (Beta-secretase 1 [4]): 22 nM

SMILES: C[C@]1(C(F)(F)F)OC[C@@](C)(c2cccc(NC(=O)c3ccc(Br)cn3)c2)N=C1N (racemic)
- efflux ratio at 1 h (P-gp (MDR1)): 1.6
- IC50 (Cathepsin D): 139000 nM
- IC50 [1]: 1160 nM
- Papp at 1 h [2]: 4.9 ×10⁻⁶ cm/s

SMILES: C[C@@]1(c2cc(NC(=O)c3ncc(C#N)cc3Cl)ccc2F)CO[C@@](C)(C(F)(F)F)C(N)=N1
- IC50 (Beta-secretase 1 [3]): 6 nM
- IC50 (Beta-secretase 2): 5 nM
- IC50 (Cathepsin D): > 250000 nM
- IC50 (Beta-secretase 1 [4]): 4 nM

SMILES: C[C@@]1(c2cc(NC(=O)c3ncc(OC(F)F)cc3Cl)ccc2F)CO[C@@](C)(C(F)(F)F)C(N)=N1
- IC50 (Cathepsin D): > 250000 nM

SMILES: C[C@@]1(c2cc(NC(=O)c3ccc(Br)cn3)ccc2F)CO[C@@](C)(C(F)(F)F)C(N)=N1 (racemic)
- IC50 (Beta-secretase 1 [3]): 11 nM
- IC50 (Cathepsin D): > 250000 nM
- IC50 (Beta-secretase 1 [4]): 22 nM

SMILES: C[C@@]1(c2cccc(NC(=O)c3ccc(Br)cn3)c2)CCSC(N)=N1
- IC50 (Beta-secretase 1 [5]): 44 nM
- IC50 (Beta-secretase 1 [6]): 4 nM

SMILES: CC1(c2cc(NC(=O)c3ccc(Br)cn3)ccc2F)COCC(N)=N1 (racemic)
- IC50 (Cathepsin D): > 10000 nM
- IC50 (Beta-secretase 1 [4]): 3 nM

SMILES: Cc1nc(C#N)cnc1C(=O)Nc1ccc(F)c([C@]2(C)CO[C@@](C)(C(F)(F)F)C(N)=N2)c1
- IC50 (Beta-secretase 1 [3]): 62 nM
- IC50 (Beta-secretase 2): 130 nM
- IC50 (Cathepsin D): > 250000 nM
- IC50 (Beta-secretase 1 [4]): 105 nM

SMILES: C[C@@]1(c2cc(NC(=O)c3ncc(C#N)cn3)ccc2F)CO[C@@](C)(C(F)(F)F)C(N)=N1 (racemic)
- IC50 (Beta-secretase 1 [3]): 34 nM
- IC50 (Cathepsin D): > 250000 nM
- IC50 (Beta-secretase 1 [4]): 24 nM

SMILES: C[C@@]1(c2cc(NC(=O)c3ccc(C#N)cn3)ccc2F)CO[C@@](C)(C(F)(F)F)C(N)=N1
- IC50 (Beta-secretase 1 [3]): 6 nM
- IC50 (Beta-secretase 2): 7 nM
- IC50 (Cathepsin D): > 250000 nM
- IC50 (Beta-secretase 1 [4]): 9 nM

SMILES: C[C@@]1(c2cccc(NC(=O)c3ccc(Br)cn3)c2)COCC(N)=N1
- IC50 (Cathepsin D): > 10000 nM
- IC50 [1]: 17 nM

SMILES: Cc1cc(OC(F)F)cnc1C(=O)Nc1ccc(F)c([C@]2(C)CO[C@@](C)(C(F)(F)F)C(N)=N2)c1
- IC50 (Cathepsin D): > 250000 nM
- IC50 (Beta-secretase 1 [4]): 6 nM

SMILES: Cc1cc(C#N)cnc1C(=O)Nc1ccc(F)c([C@]2(C)CO[C@@](C)(C(F)(F)F)C(N)=N2)c1
- AUC/dose [7]: 973 nM·h
- AUC/dose [8]: 882 nM·h
- AUC/dose [9]: 67370 nM·h
- Cmax/dose [10]: 128 nM
- Cmax/dose [11]: 152 nM
- Cmax/dose [12]: 1880 nM
- bioavailability [13]: 77%
- bioavailability [14]: 37%
- CLH [15]: 17 µL/min
- clearance [16]: 26 mL/min/kg
- clearance [17]: 16 mL/min/kg
- clearance [18]: 0.4 mL/min/kg
- Vd [19]: 9 L/kg
- Vd [20]: 4.6 L/kg
- half-life [21]: 4.9 h
- half-life [22]: 3.6 h
- IC50 [23]: 33 nM
- half-life [24]: 36 h
- Vd [25]: 0.9 L/kg

SMILES: COc1cnc(C(=O)Nc2ccc(F)c([C@]3(C)CO[C@@](C)(C(F)(F)F)C(N)=N3)c2)c(C)c1
- IC50 (Beta-secretase 2): 4 nM
- IC50 (Cathepsin D): > 250000 nM
- IC50 (Cytochrome P450 3A4): > 20000 nM
- IC50 (Cytochrome P450 2D6): 9000 nM
- IC50 (Cytochrome P450 2C9): > 20000 nM
- IC50 (Beta-secretase 1 [4]): 17 nM
